Measured values reported in ChEMBL document CHEMBL1154882, “Hydrogenative desulphurization of thienopyrrolizinones: an easy and selective access to (Z)-phenethylidenepyrrolizinones with in vitro cytotoxic activity” (Eur J Med Chem, 2010).

Key:
KB [1] = assay: Cytotoxicity against human KB cells assessed as growth inhibition at 10 uM after 72 hrs by MTS assay; assay type: functional
Method in brief: (§1)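 KB cells plated at 650 cells/well, treated 24 h later with compounds in DMSO at 10^-5 or 10^-6 M, in triplicate. Controls got DMSO at 1% final volume; taxotere 2.5×10^-10 M served as reference. After 72 h exposure, MTS reagent added for 3 h at 37 °C and absorbance read at 490 nm. Results given as percent inhibition of proliferation relative to control OD.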

KB [2] = assay: Cytotoxicity against human KB cells assessed as growth inhibition at 1 uM after 72 hrs by MTS assay; assay type: functional; method in brief: as §1
KB [3] = assay: Cytotoxicity against human KB cells assessed as growth inhibition after 72 hrs by MTS assay; assay type: functional, cell-based
Method in brief: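 KB cells seeded at 650 cells/well and dosed 24 h later with DMSO solutions (1% final DMSO, also given to controls) over a range starting at 0.5 nM. After 72 h exposure, MTS added for 3 h at 37 °C and A490 read. Proliferation inhibition taken versus control OD. IC50 (50% inhibition) determined in separate duplicate for compounds giving over 80% inhibition at 10^-6 M.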

[4] = Inhibition of tubulin

Structure (SMILES) | inhibition at 10 µM (KB [1]) [%] | inhibition at 1 µM (KB [2]) [%] | IC50 (KB [3]) [nM] | IC50 [4] [nM]
CC(C)C1CC(=O)c2cccn21 (configuration not stated) | 0 | 0 |  | 
COc1ccc(-c2csc3c2-n2cccc2C3=O)cc1 | 84 | 92 | 50 | 
CC(=O)O[C@@]12CO[C@@H]1C[C@H](O)[C@@]1(C)C(=O)[C@H](O)C3=C(C)[C@@H](OC(=O)[C@H](O)[C@@H](NC(=O)OC(C)(C)C)c4ccccc4)C[C@@](O)([C@@H](OC(=O)c4ccccc4)[C@H]21)C3(C)C [DOCETAXEL] |  |  | 0.4 | 
COc1ccc(/C(C)=C2/CC(=O)c3cccn32)cc1 | 78 | 1 |  | 
COc1ccc(-c2csc3c2-n2cccc2C3=O)cc1O | 86 | 86 | 5.7 | 2900
COc1ccc(/C(C)=C2/CC(=O)c3cccn32)cc1O | 95 | 91 | 70 | 
C/C(=C1\CC(=O)c2cccn21)c1ccc(Cl)cc1 | 0 | 0 |  | 
